Experimental data of several laboratories.
Compare with care: the assays were run in different laboratories.
RPS6KA1: Ribosomal protein S6 kinase alpha-1 (RPS6KA1, Homo sapiens, UniProt Q15418)
RPS6KA1 N-terminal kinase domain: Ribosomal protein S6 kinase alpha-1, N-terminal kinase domain (RPS6KA1, Homo sapiens, UniProt Q15418)
RPS6KA1 C-terminal kinase domain: Ribosomal protein S6 kinase alpha-1, C-terminal kinase domain (RPS6KA1, Homo sapiens, UniProt Q15418)

SMILES | target | assay | test system | conditions | measurement | result
Cc1sc(C(=O)NC2COC2)cc1-n1cc(NC(=O)Nc2c(F)cccc2Cl)cn1 | RPS6KA1 | enzyme activity, inhibitor |  | 10 µM | remaining activity | 93.2%
CCN(CC)CCNC(=O)c1c(C)[nH]c(/C=C2\C(=O)Nc3ccc(F)cc32)c1C | RPS6KA1 | cell-free assay |  | 0.5 µM | remaining signal | 28%
O=C(Nc1cnc(Oc2ccc(F)cc2)nc1)N1CCc2ncccc2[C@@H]1c1ccc(F)cc1 | RPS6KA1 N-terminal kinase domain | cell-free assay, competition with immobilised ligand |  | 1 µM | remaining binding | 71%
Cc1ccc(C(=O)NCc2ccsc2)cc1C#Cc1cn(C(C)C)c2ncnc(N)c12 | RPS6KA1 | enzyme activity, inhibitor |  | 1 µM | activity vs control | 101%
O=C(NCc1ncc(C(F)(F)F)cc1Cl)c1ccc2c(c1)C1(CCS(=O)(=O)CC1)[C@@H](C1CC1)N2S(=O)(=O)c1ccc(F)cc1 | RPS6KA1 C-terminal kinase domain | cell-free assay, competition with immobilised ligand |  | 1 µM | remaining binding | 100%
CN(c1ncccc1CNc1nc(Nc2ccc3c(c2)CC(=O)N3)ncc1C(F)(F)F)S(C)(=O)=O | RPS6KA1 | enzyme activity, inhibitor |  | 1 µM | inhibition | 84.8%
CC/C(=N\NC(=O)C(C)Nc1ccccc1)c1ccc(O)c(C)c1O (stereo not drawn) | RPS6KA1 | enzyme activity, inhibitor |  | 0.1 µM | inhibition | 36.6%
O=C1NC(=O)c2cc(Nc3ccc(F)cc3)c(Nc3ccc(F)cc3)cc21 | RPS6KA1 | cell-free assay |  | 0.5 µM | remaining signal | 97.7%
CCCCNc1ncc2c(-c3ccc(F)cc3)nn(C[C@H]3CC[C@H](N)CC3)c2n1 | RPS6KA1 C-terminal kinase domain | target engagement in cells, inhibitor, chemoproteomics |  | 20 mM | inhibition | 63.4%
COc1cc2ncnc(Nc3ccc(F)c(Cl)c3)c2cc1OCCCN1CCOCC1 | RPS6KA1 | cell-free assay |  | 0.5 µM | remaining signal | 97.3%
COc1cc(Cl)c(C(=O)N[C@@H](CN[C@H]2CC[C@@H](N)CC2)Cc2ccc(C#N)cc2)cc1-c1ccc(CN[C@H](C)c2ccc(C)cc2)o1 | RPS6KA1 | enzyme activity, inhibitor |  | 1 µM | remaining activity | 85%
C[C@@H]1CCN(C(=O)CC#N)C[C@@H]1N(C)c1ncnc2[nH]ccc12 | RPS6KA1 | cell-free assay, inhibitor |  | 0.5 µM | remaining signal | 90.9%
Nc1ncnc2occ(-c3ccc(NC(=O)Nc4cc(C(F)(F)F)ccc4F)cc3)c12 | RPS6KA1 C-terminal kinase domain | cell-free assay, inhibitor |  | 20 µM | remaining signal | 20%
CCN(CC)c1ccc(C2=NNC(=O)CC2C)cc1[N+](=O)[O-] (stereo not drawn) | RPS6KA1 | enzyme activity, inhibitor |  | 10 µM | remaining activity | 101%
C[S+]([O-])c1ccc(-c2nc(-c3ccncc3)c(-c3ccc(F)cc3)[nH]2)cc1 (stereo not drawn) | RPS6KA1 | cell-free assay |  | 0.5 µM | remaining signal | 99.9%
Cn1nc(C(=O)NCc2ccc(C(=O)O)cc2)cc1-c1ccc2[nH]ccc2c1 | RPS6KA1 N-terminal kinase domain | cell-free assay, competition with immobilised ligand |  | 0.1 µM | remaining binding | 100%
CCCS(=O)(=O)Nc1ccc(F)c(C(=O)c2c[nH]c3ncc(-c4ccc(Cl)cc4)cc23)c1F | RPS6KA1 | enzyme activity, inhibitor |  | 1 µM | inhibition | < 10%
COc1cc(Nc2cnc(C#N)c(O[C@H](C)CN(C)C)n2)ncc1-c1cnn(C)c1 | RPS6KA1 | enzyme activity, inhibitor, radiometric |  | 1 µM | remaining activity | 4%

SMILES | target | assay | test system | conditions | measurement | result
CN(C)CC#Cc1ccc(OCCCc2sc(N3CCc4cccc(C(=O)Nc5nc6ccccc6s5)c4C3)nc2C(=O)O)c(F)c1 | RPS6KA1 C-terminal kinase domain | cell-free assay, competition with immobilised ligand |  | 1 µM | remaining binding | 93%
COc1cccc2c(NCc3ccccc3)nc(-n3c(N)nc4ccccc43)nc12 | RPS6KA1 C-terminal kinase domain | target engagement in cells, inhibitor, chemoproteomics |  | 20 mM | inhibition | 1%
Oc1cccc(-c2nc(N3CCOCC3)c3oc4ncccc4c3n2)c1 | RPS6KA1 | enzyme activity, inhibitor |  | 10 µM | remaining activity | 101%
Nc1cnc(N2CCc3cc(S(=O)(=O)Nc4c(F)cc(Cl)cc4F)cc(N4CCCC4=O)c32)nc1 | RPS6KA1 N-terminal kinase domain | cell-free assay, competition with immobilised ligand |  | 1 µM | remaining binding | 93%
CC(C)(C)c1nc2c(s1)c1nc(N)ncc1c1ccc(NS(=O)(=O)c3c(F)cccc3F)c(F)c12 | RPS6KA1 | enzyme activity, inhibitor, radiometric |  | 1 µM | remaining activity | 107%
Cc1ccc(C(=O)Nc2ccc(CN3CCN(C)CC3)c(C(F)(F)F)c2)cc1C#Cc1cnc2cccnn12 | RPS6KA1 | enzyme activity, inhibitor |  | 23.5 nM | remaining activity | 80%
Cc1cc(C)c(-n2ccn3nc(-c4cccnc4)cc23)cc1NC(=O)c1cc(C#N)cc(S(F)(F)(F)(F)F)c1 | RPS6KA1 N-terminal kinase domain | cell-free assay, competition with immobilised ligand |  | 0.1 µM | remaining binding | 97%
CN1CC(Oc2cnc(C#N)cc2-c2ccn3nc(NC(=O)C4CC4)cc3c2)C1 | RPS6KA1 | enzyme activity, inhibitor |  | 1 µM | inhibition | 31%
Cc1ccc(NC(=O)c2ccc(C)c(C(F)(F)F)c2)cc1C#Cc1nn(C2CCC(O)CC2)c2ncnc(N)c12 (stereo not drawn) | RPS6KA1 | cell-free assay |  | 10 µM | remaining signal | 11%
Cn1c(=O)n(-c2ccc(C(C)(C)C#N)cc2)c2c3cc(-c4cnc5ccccc5c4)ccc3ncc21 | RPS6KA1 | enzyme activity, inhibitor |  | 10 µM | remaining activity | 97%
CS(=O)(=O)N1CCCC(NC(=O)[C@H](CCC2CCCCC2)NC(=O)c2ccc(CNC(=O)c3cnc4ccccn34)cc2)C1 (stereo partly drawn) | RPS6KA1 C-terminal kinase domain | cell-free assay, competition with immobilised ligand |  | 0.1 µM | remaining binding | 92%
COc1cc2ncnc(Nc3ccc(Oc4ccccc4)cc3C)c2cc1OC | RPS6KA1 | enzyme activity, inhibitor |  | 1 µM | inhibition | 6%
Cn1cncc1C1=CN(c2ncnc3[nH]cnc23)CCS1 | RPS6KA1 | enzyme activity, inhibitor, radiometric |  | 2 µM | inhibition | 82%
C#Cc1cccc(Nc2ncnc3cc(OCCOC)c(OCCOC)cc23)c1 | RPS6KA1 | cell-free assay |  | 0.5 µM | remaining signal | 97.6%
CC(C)(C)C(=O)c1sc(NC2CCCCC2)nc1N | RPS6KA1 | enzyme activity, inhibitor |  | 10 µM | remaining activity | 89%
CCS(=O)(=O)c1cc2cc(C[C@@](O)(CC(C)(C)c3ccc(F)cc3C(N)=O)C(F)(F)F)[nH]c2cn1 | RPS6KA1 C-terminal kinase domain | cell-free assay, competition with immobilised ligand |  | 1 µM | remaining binding | 0%
CNc1cc(Oc2cc(C(=O)Nc3cc(N4CCN(C)CC4)cc(C(F)(F)F)c3)ccc2C)ncn1 | RPS6KA1 C-terminal kinase domain | target engagement in cells, inhibitor, chemoproteomics | Huh-7 | 1 µM | inhibition | -27.6%
CNC(=O)c1cc(Oc2ccc(NC(=O)Nc3ccc(Cl)c(C(F)(F)F)c3)cc2)ccn1 | RPS6KA1 | enzyme activity, inhibitor |  | 10 µM | inhibition | 25%
